Assay results as given in ChEMBL document CHEMBL1141056, “Aqua mediated synthesis of substituted 2-amino-4H-chromenes and in vitro study as antibacterial agents” (Bioorg Med Chem Lett, 2005).

Tests used:
Type in all cases: functional, organism-based
Escherichia coli [1] = experiment: Antibacterial activity against Escherichia coli (ATCC 25922) at concentration 0.5 uM/ml in dimethylformamide, + = resistant
In short: (§1)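 Broth microdilution MIC per NCCLS standard protocol. Compounds dissolved in DMF and doubling-diluted in Mueller Hinton broth across 0.5–128 µg/ml; ampicillin run alongside. Inoculum adjusted to McFarland 0.5 and diluted to approx. 5×10^5 cfu/ml final per well. Plates held overnight at 37 °C. Growth scored per concentration: + resistant, − susceptible. Each plate carried broth+inoculum and broth-only control wells.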

Escherichia coli [2] = experiment: Antibacterial activity against Escherichia coli (ATCC 25922) at concentration 1.0 uM/ml in dimethylformamide, + = resistant; in short: as §1
Escherichia coli [3] = experiment: Antibacterial activity against Escherichia coli (ATCC 25922) at concentration 2.0 uM/ml in dimethylformamide, + = resistant; in short: as §1
Escherichia coli [4] = experiment: Antibacterial activity against Escherichia coli (ATCC 25922) at concentration 4.0 uM/ml in dimethylformamide, + = resistant; in short: as §1
Escherichia coli [5] = experiment: Antibacterial activity against Escherichia coli (ATCC 25922) at concentration 8.0 uM/ml in dimethylformamide, + = resistant; in short: as §1
Escherichia coli [6] = experiment: Antibacterial activity against Escherichia coli (ATCC 25922) at concentration 16.0 uM/ml in dimethylformamide, + = resistant; in short: as §1
Escherichia coli [7] = experiment: Antibacterial activity against Escherichia coli (ATCC 25922) at concentration 32.0 uM/ml in dimethylformamide, + = resistant; in short: as §1
Escherichia coli [8] = experiment: Antibacterial activity against Escherichia coli (ATCC 25922) at concentration 64.0 uM/ml in dimethylformamide, + = resistant; in short: as §1
Staphylococcus aureus [9] = experiment: Antibacterial activity against Staphylococcus aureus (ATCC 25923) at concentration 0.5 uM/ml in dimethylformamide, + = resistant; in short: as §1
Staphylococcus aureus [10] = experiment: Antibacterial activity against Staphylococcus aureus (ATCC 25923) at concentration 1.0 uM/ml in dimethylformamide, + = resistant; in short: as §1
Staphylococcus aureus [11] = experiment: Antibacterial activity against Staphylococcus aureus (ATCC 25923) at concentration 2.0 uM/ml in dimethylformamide, + = resistant; in short: as §1
Staphylococcus aureus [12] = experiment: Antibacterial activity against Staphylococcus aureus (ATCC 25923) at concentration 4.0 uM/ml in dimethylformamide, + = resistant; in short: as §1
Staphylococcus aureus [13] = experiment: Antibacterial activity against Staphylococcus aureus (ATCC 25923) at concentration 8.0 uM/ml in dimethylformamide, + = resistant; in short: as §1
Pseudomonas aeruginosa [14] = experiment: Antibacterial activity against Pseudomonas aeruginosa (ATCC 27853) at concentration 0.5 uM/ml in dimethylformamide, + = resistant; in short: as §1
Pseudomonas aeruginosa [15] = experiment: Antibacterial activity against Pseudomonas aeruginosa (ATCC 27853) at concentration 1.0 uM/ml in dimethylformamide, + = resistant; in short: as §1
Pseudomonas aeruginosa [16] = experiment: Antibacterial activity against Pseudomonas aeruginosa (ATCC 27853) at concentration 2.0 uM/ml in dimethylformamide, + = resistant; in short: as §1
Pseudomonas aeruginosa [17] = experiment: Antibacterial activity against Pseudomonas aeruginosa (ATCC 27853) at concentration 4.0 uM/ml in dimethylformamide, + = resistant; in short: as §1
Pseudomonas aeruginosa [18] = experiment: Antibacterial activity against Pseudomonas aeruginosa (ATCC 27853) at concentration 8.0 uM/ml in dimethylformamide, + = resistant; in short: as §1
Staphylococcus aureus [19] = experiment: Antibacterial activity against Staphylococcus aureus (ATCC 25923) at concentration 16.0 uM/ml in dimethylformamide, + = resistant; in short: as §1
Staphylococcus aureus [20] = experiment: Antibacterial activity against Staphylococcus aureus (ATCC 25923) at concentration 32.0 uM/ml in dimethylformamide, + = resistant; in short: as §1
Staphylococcus aureus [21] = experiment: Antibacterial activity against Staphylococcus aureus (ATCC 25923) at concentration 64.0 uM/ml in dimethylformamide, + = resistant; in short: as §1
Pseudomonas aeruginosa [22] = experiment: Antibacterial activity against Pseudomonas aeruginosa (ATCC 27853) at concentration 16.0 uM/ml in dimethylformamide, + = resistant; in short: as §1
Pseudomonas aeruginosa [23] = experiment: Antibacterial activity against Pseudomonas aeruginosa (ATCC 27853) at concentration 32.0 uM/ml in dimethylformamide, + = resistant; in short: as §1
Staphylococcus aureus [24] = experiment: Antibacterial activity against Staphylococcus aureus (ATCC 25923)i at concentration 32.0 uM/ml in dimethylformamide, + = resistant; in short: as §1
Pseudomonas aeruginosa [25] = experiment: Antibacterial activity against Pseudomonas aeruginosa (ATCC 27853) at concentration 64.0 uM/ml in dimethylformamide, + = resistant; in short: as §1

Measured: MIC

N#CC1=C(N)Oc2cc(O)ccc2C1c1ccc2c(c1)OCO2 (stereo not given)
not listed: Staphylococcus aureus [24] | Pseudomonas aeruginosa [25]
Resistant: all other assays above

N#CC1=C(N)Oc2ccc3ccccc3c2C1c1cc2ccccc2nc1Cl (stereo not given)
not listed: Staphylococcus aureus [20] | Staphylococcus aureus [21] | Pseudomonas aeruginosa [25]
Resistant: all other assays above

N#CC1=C(N)Oc2ccc3ccccc3c2C1c1ccc2c(c1)OCO2 (stereo not given)
not listed: Staphylococcus aureus [24] | Pseudomonas aeruginosa [25]
Resistant: all other assays above

N#CC1=C(N)Oc2cc(O)ccc2C1c1ccccc1 (stereo not given)
not listed: Staphylococcus aureus [24]
Resistant: all other assays above

N#CC1=C(N)Oc2ccc3ccccc3c2C1n1ccc2ccccc21 (stereo not given)
not listed: Staphylococcus aureus [24] | Pseudomonas aeruginosa [25]
Resistant: all other assays above
